According to ChEMBL document CHEMBL1208737, “Synthesis and in vitro evaluation of N-alkyl-3-hydroxy-3-(2-imino-3-methyl-5-oxoimidazolidin-4-yl)indolin-2-one analogs as potential anticancer agents” (2010):

Columns and labels:
Type in all cases: functional
LOX IMVI = assay: Growth inhibition of human LOXIMVI cells by sulforhodamine B assay
Method in brief: (§1)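 Five-dose response testing across the 57-line human tumour panel. Growth effect was plotted against log10 drug concentration for each cell line. GI50 is the molar concentration giving a 50% reduction in net protein increase relative to untreated control cells. TGI (total growth inhibition) and LC50 (concentration lethal to 50% of cells) were read from the same curves.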

MCF7 = assay: Growth inhibition of human MCF7 cells by sulforhodamine B assay
Method in brief: (§2)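 Five-dose response testing across a 57-line human tumour panel (leukemia, non-small cell lung, colon, CNS, melanoma, ovarian, renal, prostate, breast), done after a single-dose primary screen run per the NCI method. Effect plotted against log10 molar drug concentration for each cell line. GI50 is the concentration giving a 50% reduction in net protein increase versus control cells.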

M14 = assay: Growth inhibition of human M14 cells by sulforhodamine B assay; method in brief: as §2
HT-29 = assay: Growth inhibition of human HT-29 cells by sulforhodamine B assay; method in brief: as §2
UACC-62 = assay: Growth inhibition of human UACC62 cells by sulforhodamine B assay
Method in brief: (§3)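 Part of a 57-line human tumour cell panel run at five doses. Growth effect was plotted against log10 molar drug concentration for each cell line. GI50 is the concentration giving a 50% reduction in net protein increase relative to untreated control cells, read from the dose-response curve.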

MDA-MB-468 = assay: Growth inhibition of human MDA-MB-468 cells by sulforhodamine B assay; method in brief: as §2
SK-OV-3 = assay: Growth inhibition of human SKOV3 cells by sulforhodamine B assay; method in brief: as §2
NCI-H522 = assay: Growth inhibition of human NCI-H522 cells by sulforhodamine B assay; method in brief: as §2
DU-145 = assay: Growth inhibition of human DU145 cells by sulforhodamine B assay; method in brief: as §2
NCI-H322M = assay: Growth inhibition of human NCI-H322M cells by sulforhodamine B assay; method in brief: as §2
BT-549 = assay: Growth inhibition of human BT549 cells by sulforhodamine B assay; method in brief: as §2
EKVX = assay: Growth inhibition of human EKVX cells by sulforhodamine B assay; method in brief: as §2
MDA-MB-231 = assay: Growth inhibition of human MDA-MB-231 cells by sulforhodamine B assay; method in brief: as §2
[1] = Growth inhibition of human Hs 578T cells by sulforhodamine B assay; method in brief: as §2
SNB-75 = assay: Growth inhibition of human SNB75 cells by sulforhodamine B assay; method in brief: as §2
T47D = assay: Growth inhibition of human T47D cells by sulforhodamine B assay; method in brief: as §3
SN12C = assay: Growth inhibition of human SN12C cells by sulforhodamine B assay; method in brief: as §2
SW-620 = assay: Growth inhibition of human SW620 cells by sulforhodamine B assay; method in brief: as §2
SK-MEL-5 = assay: Growth inhibition of human SK-MEL-5 cells by sulforhodamine B assay; method in brief: as §2
SNB-19 = assay: Growth inhibition of human SNB19 cells by sulforhodamine B assay; method in brief: as §2
CAKI-1 = assay: Growth inhibition of human Caki1 cells by sulforhodamine B assay; method in brief: as §2
OVCAR-3 = assay: Growth inhibition of human OVCAR-3 cells by sulforhodamine B assay; method in brief: as §2
HCC 2998 = assay: Growth inhibition of human HCC2998 cells by sulforhodamine B assay; method in brief: as §2
ACHN = assay: Growth inhibition of human ACHN cells by sulforhodamine B assay; method in brief: as §2
SF-295 = assay: Growth inhibition of human SF295 cells by sulforhodamine B assay; method in brief: as §2
NCI-H460 = assay: Growth inhibition of human NCI-H460 cells by sulforhodamine B assay; method in brief: as §2
SK-MEL-2 = assay: Growth inhibition of human SK-MEL-2 cells by sulforhodamine B assay; method in brief: as §2
COLO 205 = assay: Growth inhibition of human COLO205 cells by sulforhodamine B assay; method in brief: as §2
NCI-H226 = assay: Growth inhibition of human NCI-H226 cells by sulforhodamine B assay; method in brief: as §2
K562 = assay: Growth inhibition of human K562 cells by sulforhodamine B assay; method in brief: as §2
SF-539 = assay: Growth inhibition of human SF539 cells by sulforhodamine B assay; method in brief: as §2
MOLT-4 = assay: Growth inhibition of human MOLT4 cells by sulforhodamine B assay; method in brief: as §2
OVCAR-4 = assay: Growth inhibition of human OVCAR4 cells by sulforhodamine B assay; method in brief: as §2
PC-3 = assay: Growth inhibition of human PC3 cells by sulforhodamine B assay; method in brief: as §2
NCI/ADR-RES = assay: Growth inhibition of human NCI/ADR-RES cells by sulforhodamine B assay; method in brief: as §2
HOP-62 = assay: Growth inhibition of human HOP62 cells by sulforhodamine B assay; method in brief: as §2
SF-268 = assay: Growth inhibition of human SF268 cells by sulforhodamine B assay; method in brief: as §2
[2] = Growth inhibition of human […] cells by sulforhodamine B assay; method in brief: as §2
A549 = assay: Growth inhibition of human A549 cells by sulforhodamine B assay; method in brief: as §1
HCT-116 = assay: Growth inhibition of human HCT116 cells by sulforhodamine B assay; method in brief: as §2
CCRF-CEM = assay: Growth inhibition of human CCRF-CEM cells by sulforhodamine B assay; method in brief: as §2
RXF 393 = assay: Growth inhibition of human RXF393 cells by sulforhodamine B assay; method in brief: as §2
786-0 = assay: Growth inhibition of human 786-0 cells by sulforhodamine B assay; method in brief: as §2
[3] = read-out: LC50 (the source's name)

Question: Which GI50 (LOX IMVI) does the source give for `COc1ccc(CN2C(=O)C(O)(C3C(=O)NC(=N)N3C)c3ccccc32)cc1` (stereo unspecified) here?
Answer: 8.09 µM

Question: What about the CC50 (LOX IMVI; [3]) of the same compound?
Answer: > 100 µM

Question: And the GI50 (MCF7)?
Answer: 6.93 µM

Question: And the LC50 (concentration killing 50% of starting cells) (MCF7)?
Answer: > 100 µM

Question: And the GI50 (M14)?
Answer: 4.93 µM

Question: What about the LC50 (M14) of the same compound?
Answer: > 100 µM

Question: What about the GI50 (HT-29) of the same compound?
Answer: 4.06 µM

Question: What about the LC50 (HT-29) of the same compound?
Answer: > 100 µM

Question: What about the GI50 (UACC-62) of the same compound?
Answer: 27.7 µM

Question: And the CC50 (UACC-62; [3])?
Answer: > 100 µM

Question: What about the GI50 (MDA-MB-468) of the same compound?
Answer: 11.6 µM

Question: And the LC50 (concentration causing 50% net cell kill) (MDA-MB-468)?
Answer: > 100 µM

Question: What about the GI50 (SK-OV-3) of the same compound?
Answer: 45.5 µM

Question: And the CC50 (SK-OV-3; [3])?
Answer: > 100 µM

Question: What about the GI50 (NCI-H522) of the same compound?
Answer: 3.65 µM

Question: What about the LC50 (concentration killing 50% of cells) (NCI-H522) of the same compound?
Answer: > 100 µM

Question: What about the GI50 (DU-145) of the same compound?
Answer: 21.4 µM

Question: What about the CC50 (DU-145; [3]) of the same compound?
Answer: > 100 µM

Question: What about the GI50 (NCI-H322M) of the same compound?
Answer: 41.1 µM

Question: What about the CC50 (NCI-H322M; [3]) of the same compound?
Answer: > 100 µM

Question: And the GI50 (BT-549)?
Answer: 8.45 µM

Question: And the LC50 (BT-549)?
Answer: 97 µM

Question: What about the GI50 (EKVX) of the same compound?
Answer: 71.7 µM

Question: And the LC50 (EKVX)?
Answer: > 100 µM

Question: And the GI50 (MDA-MB-231)?
Answer: 19.4 µM

Question: And the CC50 (MDA-MB-231; [3])?
Answer: > 100 µM

Question: And the GI50 [1]?
Answer: 60.3 µM

Question: What about the CC50 [1, 3] of the same compound?
Answer: > 100 µM

Question: And the GI50 (SNB-75)?
Answer: 28.8 µM

Question: And the CC50 (SNB-75; [3])?
Answer: > 100 µM

Question: What about the GI50 (T47D) of the same compound?
Answer: 32 µM

Question: And the LC50 (T47D)?
Answer: > 100 µM

Question: What about the GI50 (SN12C) of the same compound?
Answer: > 100 µM

Question: And the CC50 (SN12C; [3])?
Answer: > 100 µM

Question: What about the GI50 (SW-620) of the same compound?
Answer: 4.12 µM

Question: And the CC50 (SW-620; [3])?
Answer: > 100 µM

Question: And the GI50 (SK-MEL-5)?
Answer: 37.3 µM

Question: What about the CC50 (SK-MEL-5; [3]) of the same compound?
Answer: > 100 µM

Question: What about the GI50 (SNB-19) of the same compound?
Answer: 30.6 µM

Question: What about the CC50 (SNB-19; [3]) of the same compound?
Answer: > 100 µM

Question: And the GI50 (CAKI-1)?
Answer: 53.9 µM

Question: What about the CC50 (CAKI-1; [3]) of the same compound?
Answer: > 100 µM

Question: What about the GI50 (OVCAR-3) of the same compound?
Answer: 2.29 µM

Question: And the CC50 (OVCAR-3; [3])?
Answer: 30.1 µM

Question: And the GI50 (HCC 2998)?
Answer: 12.8 µM

Question: What about the LC50 (HCC 2998) of the same compound?
Answer: 63.9 µM

Question: And the GI50 (ACHN)?
Answer: > 100 µM

Question: What about the CC50 (ACHN; [3]) of the same compound?
Answer: > 100 µM

Question: And the GI50 (SF-295)?
Answer: 26 µM

Question: What about the CC50 (SF-295; [3]) of the same compound?
Answer: > 100 µM

Question: And the GI50 (NCI-H460)?
Answer: 29 µM

Question: And the LC50 (NCI-H460)?
Answer: > 100 µM

Question: And the GI50 (SK-MEL-2)?
Answer: 95.2 µM

Question: What about the CC50 (SK-MEL-2; [3]) of the same compound?
Answer: > 100 µM

Question: What about the GI50 (COLO 205) of the same compound?
Answer: 19.9 µM

Question: And the CC50 (COLO 205; [3])?
Answer: > 100 µM

Question: What about the GI50 (NCI-H226) of the same compound?
Answer: 38.4 µM

Question: What about the CC50 (NCI-H226; [3]) of the same compound?
Answer: > 100 µM

Question: And the GI50 (K562)?
Answer: 3.73 µM

Question: What about the CC50 (K562; [3]) of the same compound?
Answer: > 100 µM

Question: What about the GI50 (SF-539) of the same compound?
Answer: 3.73 µM

Question: And the CC50 (SF-539; [3])?
Answer: > 100 µM

Question: What about the GI50 (MOLT-4) of the same compound?
Answer: 4.79 µM

Question: What about the CC50 (MOLT-4; [3]) of the same compound?
Answer: > 100 µM

Question: What about the GI50 (OVCAR-4) of the same compound?
Answer: 7.13 µM

Question: And the CC50 (OVCAR-4; [3])?
Answer: > 100 µM

Question: And the GI50 (PC-3)?
Answer: 46.9 µM

Question: What about the CC50 (PC-3; [3]) of the same compound?
Answer: > 100 µM

Question: What about the GI50 (NCI/ADR-RES) of the same compound?
Answer: 1.99 µM

Question: What about the CC50 (NCI/ADR-RES; [3]) of the same compound?
Answer: > 100 µM

Question: And the GI50 (HOP-62)?
Answer: 4.31 µM

Question: And the CC50 (HOP-62; [3])?
Answer: > 100 µM

Question: What about the GI50 (SF-268) of the same compound?
Answer: 5 µM

Question: And the CC50 (SF-268; [3])?
Answer: > 100 µM

Question: And the GI50 [2]?
Answer: 2.87 µM

Question: What about the CC50 [2, 3] of the same compound?
Answer: > 100 µM

Question: And the GI50 (A549)?
Answer: 43.6 µM

Question: And the LC50 (A549)?
Answer: > 100 µM

Question: And the GI50 (HCT-116)?
Answer: 2.4 µM

Question: What about the LC50 (HCT-116) of the same compound?
Answer: > 100 µM

Question: And the GI50 (CCRF-CEM)?
Answer: 2.18 µM

Question: What about the CC50 (CCRF-CEM; [3]) of the same compound?
Answer: > 100 µM

Question: What about the GI50 (RXF 393) of the same compound?
Answer: 7.4 µM

Question: What about the CC50 (RXF 393; [3]) of the same compound?
Answer: > 100 µM

Question: What about the GI50 (786-0) of the same compound?
Answer: 23 µM

Question: And the CC50 (786-0; [3])?
Answer: > 100 µM
